Experimental data from different studies.
Target: Mitogen-activated protein kinase 11 (MAPK11, Homo sapiens, UniProt Q15759)

O=C(c1ccc(Nc2nccc(-c3cc4ccccc4s3)n2)cc1)N1CCC(N2CCCC2)CC1
remaining binding (binding, competition with immobilised ligand; 1 µM): 95%

CC(=O)N1CCC(c2ccc(C(=O)NC3=NCCN3)cc2C(F)(F)F)CC1
remaining binding (cell-free assay, competition with immobilised ligand; 1 µM): 98%

C[C@@H](c1ccc(-n2cnc3c(N)ncnc32)cc1)N1CCc2nn(C)c(Cc3ccccc3)c2C1=O
remaining binding (binding, competition with immobilised ligand; 0.1 µM): 92%

c1cncc(-c2cccc(Nc3nccc(NC4CCCCC4)n3)c2)c1
remaining binding (binding, competition with immobilised ligand; 10 µM): 89%

O=C(N[C@H]1CCCCC/C=C\C2C[C@@]2(C(=O)O)NC(=O)[C@@H]2C[C@@H](Oc3ccncc3)CN2C1=O)OC1CCCC1 (stereo partly shown)
remaining binding (binding, competition with immobilised ligand; 1 µM): 100%

N#Cc1ccccc1CSc1nnc2c(n1)[nH]c1ccccc12
remaining binding (binding, competition with immobilised ligand; 10 µM): 94%

FC(F)(F)Oc1cccc(-c2cnc3ccc(-c4ccncc4)nn23)c1
remaining binding (cell-free assay, competition with immobilised ligand; 5 µM): 89%

CN(C)c1ncc(F)c(-c2cnn3ncccc23)n1
remaining binding (binding, competition with immobilised ligand; 1 µM): 100%

COc1cnc(Nc2cccc(S(N)(=O)=O)c2)nc1N1CCN(c2ccccc2)CC1
remaining binding (binding, competition with immobilised ligand; 1 µM): 100%

N[C@@H]1CCN(c2nccc(-c3cnn4ncccc34)n2)C1
remaining binding (binding, competition with immobilised ligand; 1 µM): 100%

O=C(NCC1CCOCC1)c1n[nH]cc1NC(=O)c1c(F)cccc1F
remaining binding (binding, competition with immobilised ligand; 1 µM): 96%

C[C@@H]1CN(c2ccc3ncc(-c4ccc5[nH]nc(C6CC6)c5c4)n3n2)C[C@H](C)O1
remaining binding (binding, competition with immobilised ligand; 0.5 µM): 100%

CN(C)c1ncnc(-c2ccc3nc(Nc4cc(CN5CCN(C(=O)CC(F)(F)F)CC5)ccn4)[nH]c3c2)c1Cl
remaining binding (cell-free assay, competition with immobilised ligand; 1 µM): 97%

CN(CCCC(F)(F)F)c1nccc(-c2cnn3ncccc23)n1
remaining binding (binding, competition with immobilised ligand; 1 µM): 93%

C[C@@H]1CN(c2cc(-c3n[nH]c4ccc(OC5(C)CC5)cc34)ncn2)C[C@H](C)O1
remaining binding (cell-free assay, competition with immobilised ligand; 0.1 µM): 89%

CN(c1nccc(-c2cnn3ncccc23)n1)C1CC1
remaining binding (binding; 1 µM): 89%

COc1cnc(Nc2cccc(S(N)(=O)=O)c2)nc1N1CCN(c2ccccc2)C(=O)C1
remaining binding (binding, competition with immobilised ligand; 1 µM): 100%

O=C(NCCCN1CCOCC1)c1ccc(Nc2nccc(-c3cc4ccccc4s3)n2)cc1
remaining binding (binding, competition with immobilised ligand; 1 µM): 98%

CCS(=O)(=O)c1cc2cc(C[C@](O)(CC(C)(C)c3ccc(F)cc3C(N)=O)C(F)(F)F)[nH]c2cn1
remaining binding (cell-free assay, competition with immobilised ligand; 1 µM): 100%

C[C@@H]1CCN(c2nccc(-c3cnn4ncccc34)n2)C1
remaining binding (binding, competition with immobilised ligand; 1 µM): 100%

O=S(=O)(NC1CCC(c2cc(F)ccc2F)(S(=O)(=O)c2ccc(Cl)cc2)CC1)C(F)(F)F (stereo not shown)
remaining binding (cell-free assay, competition with immobilised ligand; 1 µM): 94%

COc1ncc2cc3ccccc3nc2c1C#N
remaining binding (cell-free assay, competition with immobilised ligand; 5 µM): 92%
